For three molecules, IC50 results are on record in ChEMBL document CHEMBL5257107 (Bioorg Med Chem Lett, 2023).

The series can be described thus: Cytotoxicity against human IMR-32 cells assessed as reduction in cell viability measured after 24 hrs by celltiter-glo-based assay. Type of series: toxicity. Summed up: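 Human IMR32 neuroblastoma cells were exposed to compound for 24 h. Viability was then read by CellTiter-Glo luminescence.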

Each structure is given as a SMILES string.

Turning to `O=C(O)CCCN[C@H]1CS(=O)(=O)C[C@@H]1S(=O)(=O)c1ccc(Cl)c(Cl)c1`, the IC50 at 24 h was above 20 µM.

As to `O=C(O)CCCCCN[C@H]1CS(=O)(=O)C[C@@H]1S(=O)(=O)c1ccc(Cl)c(Cl)c1`, the IC50 at 24 h is above 20 µM.

Consider `CC(C)CN[C@H]1CS(=O)(=O)C[C@@H]1C(=O)Nc1ccc(Cl)c(Cl)c1`, for which the IC50 at 24 h is above 20 µM.
